The values that follow come from ChEMBL document CHEMBL1156469 (2007).

Calls of active or inactive are those of the source. The calls are words filed in the database; no cut-off is given here.

Test [1] is described as follows: Reversal of induction of BMP2 expression in mouse MC3T3-E1 cells at 1 uM by Western blot in presence of ICI-182780. The class given is functional, cell-based. Background: In western blotting, separated proteins are transferred to a membrane and probed.
The subject of test [2] is MC3T3-E1. Nature of the test: Reversal of increase in ER.DNA complex in mouse MC3T3-E1 cells at 1 uM by RT-PCR in presence of PP2. It counts as functional, cell-based. Put shortly:
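BMP-2 promoter quantified by real-time PCR (45 cycles, 61 °C anneal), reported as IP-to-input Ct ratio. DN-Src by 3 μg vector, PP2 at 10 μM; ICI182780 and tamoxifen at indicated concentrations.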

For test [3], the system named is Osteoblast. Nature of the test: Effect on ornithine decarboxylase gene expression in rat primary osteoblast cells assessed as expression ratio of treated to untreated control by microarray analysis. It counts as functional. An outline of the steps:
(§1)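 Resveratrol-treated and vehicle-treated primary osteoblasts were profiled on a mouse osteogenesis-focused cDNA array (GEArray Q series) built to track gene expression during osteogenic differentiation. Each gene's signal in treated cells was expressed as a ratio to untreated control.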

In test [4] the test system is Osteoblast. Nature of the test: Effect on vascular cell adhesion molecule 1 gene expression in rat primary osteoblast cells assessed as expression ratio of treated to untreated control by microarray analysis. The class given is functional. An outline of the steps:
(§2)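 GEArray Q series Mouse Osteogenesis cDNA array profiling osteogenic-differentiation genes in treated versus vehicle-treated primary osteoblasts.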

In test [5] the test system is Osteoblast. Briefly: Effect on vascular endothelial growth factor A gene expression in rat primary osteoblast cells assessed as expression ratio of treated to untreated control by microarray analysis. It counts as functional. Put shortly: as §2
In test [6] the target is T1, Alkaline phosphatase (Mus musculus) (UniProt Q9EQ79).
T1 sequence (whole entry): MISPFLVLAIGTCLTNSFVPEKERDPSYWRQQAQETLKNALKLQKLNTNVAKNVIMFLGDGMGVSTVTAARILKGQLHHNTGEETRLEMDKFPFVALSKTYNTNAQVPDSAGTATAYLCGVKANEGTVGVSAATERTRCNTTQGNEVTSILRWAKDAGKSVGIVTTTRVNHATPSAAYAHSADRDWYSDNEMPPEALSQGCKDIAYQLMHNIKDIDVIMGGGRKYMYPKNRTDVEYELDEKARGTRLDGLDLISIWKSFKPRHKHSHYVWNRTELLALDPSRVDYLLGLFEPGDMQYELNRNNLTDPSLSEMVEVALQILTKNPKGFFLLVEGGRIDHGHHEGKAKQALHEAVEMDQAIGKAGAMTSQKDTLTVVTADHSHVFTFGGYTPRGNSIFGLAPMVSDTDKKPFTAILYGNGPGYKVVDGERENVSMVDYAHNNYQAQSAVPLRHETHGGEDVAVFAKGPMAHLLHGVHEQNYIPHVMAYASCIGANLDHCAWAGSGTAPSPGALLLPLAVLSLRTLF
Briefly: Inhibition of induction of ALP activity in mouse MC3T3-E1 cells at 1 uM after 48 hrs in presence of noggin. It counts as cell-based.

Another test deals with T47D. Briefly: Antiproliferative activity against human T47D cells at 1 uM by flow cytometry. The class given is functional, cell-based. An outline of the steps:
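Proliferation was measured by DNA flow cytometry. Incubations were run in triplicate across three separate experiments, and values are means ± S.D.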
(In general: Flow cytometry measures light scatter and fluorescence of single cells or particles in a stream.)

For test [7], the system named is MC3T3-E1. Nature of the test: Increase in BMP2 expression in mouse MC3T3-E1 cells expressing pBMP2delta3 mutant at 1 uM after 4 hrs by luciferase method relative to control. It counts as functional, cell-based. Put shortly:
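MC3T3-E1 cells transfected with BMP-2 promoter–luciferase constructs (full promoter or deletions), treated with 1 μm or vehicle for 4 h; Dual-Luciferase assay; means ± S.D.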

Another test relates to MG-63. Nature of the test: Increase in proliferation of human MG63 cells at 0.1 to 10 uM after 24 hr by flow cytometry. The class given is functional, cell-based.
Test [8] concerns the target T2, Estrogen receptor (Mus musculus) (UniProt P19785).
T2 sequence (whole entry): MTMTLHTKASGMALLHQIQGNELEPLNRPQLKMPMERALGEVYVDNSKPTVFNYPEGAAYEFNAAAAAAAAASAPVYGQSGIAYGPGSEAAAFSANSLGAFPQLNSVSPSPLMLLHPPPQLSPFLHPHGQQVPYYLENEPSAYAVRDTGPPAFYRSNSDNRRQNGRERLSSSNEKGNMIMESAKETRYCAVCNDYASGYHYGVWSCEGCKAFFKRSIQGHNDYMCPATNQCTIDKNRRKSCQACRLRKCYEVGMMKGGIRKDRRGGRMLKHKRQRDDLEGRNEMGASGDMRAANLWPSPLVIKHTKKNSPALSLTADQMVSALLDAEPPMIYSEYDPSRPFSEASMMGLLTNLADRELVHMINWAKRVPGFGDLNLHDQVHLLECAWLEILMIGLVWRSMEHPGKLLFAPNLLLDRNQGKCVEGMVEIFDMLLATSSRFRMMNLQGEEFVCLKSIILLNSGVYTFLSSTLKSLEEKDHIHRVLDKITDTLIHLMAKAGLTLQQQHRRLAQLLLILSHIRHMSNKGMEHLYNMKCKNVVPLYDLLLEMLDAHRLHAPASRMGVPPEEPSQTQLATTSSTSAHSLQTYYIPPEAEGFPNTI
Briefly: Increase in DNA-binding activity of ERalpha in nuclear extracts of mouse MC3T3-E1 cells by electrophoretic mobility shift assays. The class given is cell-based. An outline of the steps:
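MC3T3-E1 nuclear extracts incubated with 32P end-labeled ERα probe for 20 min at room temperature in 20 μl; 5-fold unlabeled competitor for specificity; 5% nondenaturing PAGE in Tris-borate-EDTA pH 8.3, autoradiography at –70 °C.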
In general terms: Mobility shift assays separate free from complexed probe on a gel.

The subject of test [9] is Osteoblast. Nature of the test: Increase in osteocalcin levels in rat primary osteoblast cells at 1 uM after 72 hrs by ELISA. The class given is functional, cell-based. An outline of the steps:
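Cells treated with 1 μm for 72 h; osteocalcin or osteopontin in culture medium by sandwich ELISA, HRP-streptavidin/TMB, 450 nm; percent change versus untreated control.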

Test [10] deals with MC3T3-E1. Briefly: Increase in osteopontin mRNA levels in mouse MC3T3-E1 cells at 1 uM after 72 hrs by RT-PCR. It counts as functional, cell-based. Put shortly:
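Cells treated with 1 μm for 72 h; osteocalcin and osteopontin mRNA by RT-PCR, 30 cycles (95/52/72 °C, 1 min each), ethidium bromide–stained agarose gels; repeated at least twice from at least two cDNA preparations.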

The subject of test [11] is MC3T3-E1. Nature of the test: Increase in BMP2 mRNA levels in mouse MC3T3-E1 cells at 1 uM by RT-PCR method. It counts as functional, cell-based. To be noted: TDE = time-dependent effect. Put shortly:
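Cells treated with 1 μm for 48 h; BMP-2 mRNA measured by quantitative real-time RT-PCR (SYBR Green, 0.5 μm each primer, 4 mm MgCl2, fluorescence read at 82 °C) and normalized.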

In test [12] the test system is Osteoblast. Briefly: Effect on procollagen 6 alpha 1 gene expression in rat primary osteoblast cells assessed as expression ratio of treated to untreated control by microarray analysis. It counts as functional. Put shortly:
as §1

Test [13] concerns Osteoblast. Briefly: Effect on ubiquitin-conjugating enzyme E2D 3 gene expression in rat primary osteoblast cells assessed as expression ratio of treated to untreated control by microarray analysis. The class given is functional. Put shortly:
as §2

Test [14] concerns Osteoblast. Nature of the test: Effect on procollagen 3 alpha 1 gene expression in rat primary osteoblast cells assessed as expression ratio of treated to untreated control by microarray analysis. The class given is functional. An outline of the steps:
as §1

Test [15] has as its system MC3T3-E1. Nature of the test: Inhibition of antiapoptotic activity in mouse MC3T3-E1 cells at 1 uM after 48 hrs in presence of noggin. The class given is functional, cell-based.

Turning to `Oc1ccc(/C=C/c2cc(O)cc(O)c2)cc1` [RESVERATROL], the result (in test [1]; in the test on MC3T3-E1 [2]; in test [6]; in the test with T47D; in the test on MG-63; in test [8]) was Active. The result with Osteoblast [9], in the test with MC3T3-E1 [10] and in the test with MC3T3-E1 [15] was Active. Moreover, the Ratio in the test on Osteoblast [3] stood at 2.79; with Osteoblast [4], 0.46; in the test on Osteoblast [5] it was 0.44; in the test with Osteoblast [12], 2.35; with Osteoblast [13], 3.73; in the test on Osteoblast [14], 4.41. Also, the outcome with MC3T3-E1 [7] was inactive. Moreover, the Activity entry with MC3T3-E1 [11] is “tde”.
